Experimental data reported in ChEMBL document CHEMBL1126585, “Effect of N-methyl substitution of the peptide bonds in luteinizing hormone-releasing hormone agonists” (J Med Chem, 1993).
Square brackets hold non-standard residues; d marks the D form. Peptide text beside a SMILES is read from it. pGlu = O=C1CC[C@@H](C(=O)O)N1

Columns and labels:
Rattus norvegicus [1] = species on record: Rattus norvegicus; test: Tested in vitro for LH release from cultured rat pituitary cells, activity is expressed as pD2 value; format: functional, Pituitary gland cell
Procedure, shortened: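 Cultured rat pituitary cells; LH release measured across agonist concentrations; pD2 = negative log of agonist concentration giving 50% of maximal LH release.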

[2] = Clearance in rat after iv dose (100 ug/kg); format: ADME, organism-based; details: in vivo, 0.1 mg/kg
Procedure, shortened: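 Castrate male rats given 100 μg/kg iv bolus; blood sampled over 6 h with EDTA anticoagulant. Plasma levels by RIA with antibody recognizing C-terminal Leu-Arg-Pro-NHEt or Leu-Arg-Pro-GlyNH₂ (rabbit antisera C-402 with [125I-Tyr⁵]leuprolide tracer, or 5328W with [125I-Tyr⁵,DLys⁶]LHRH). AUC by trapezoidal rule; whole-body clearance = dose/AUC, mL/min per kg.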

Rattus norvegicus [3] = species on record: Rattus norvegicus; test: Intestinal stability against rat jejunum sac, activity is expressed as T1/2; format: functional
Procedure, shortened: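 Rat jejunal sac in vitro; T1/2 taken as time, in min, for lumenal compound concentration to fall by 50%.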

| SMILES | clearance [2] | pD2 (Rattus norvegicus [1]) | T1/2 (Rattus norvegicus [3]) |
| --- | --- | --- | --- |
| CC(C)C[C@H](NC(=O)[C@@H](Cc1ccc2ccccc2c1)NC(=O)[C@H](Cc1ccc(O)cc1)NC(=O)[C@H](CO)NC(=O)[C@H](Cc1cccc2ccccc12)N(C)C(=O)[C@H](Cc1c[nH]cn1)NC(=O)[C@@H]1CCC(=O)N1)C(=O)N[C@@H](CCCN=C(N)N)C(=O)N1CCC[C@H]1C(=O)NCC(N)=O |  | 8.7 |  |
| CCNC(=O)[C@@H]1CCCN1C(=O)[C@H](CCCN=C(N)N)NC(=O)C(CC(C)C)NC(=O)C(CC(C)C)NC(=O)[C@H](Cc1ccc(O)cc1)NC(=O)[C@H](CO)NC(=O)[C@H](Cc1c[nH]c2ccccc12)NC(=O)[C@H](Cc1c[nH]cn1)N(C)C(=O)[C@@H]1CCC(=O)N1 (stereo in doubt) [listing 1 of 2 here] |  |  | 48 min |
| CCNC(=O)[C@@H]1CCCN1C(=O)[C@H](CCCN=C(N)N)NC(=O)[C@H](CC(C)C)NC(=O)[C@@H](CC(C)C)NC(=O)[C@H](Cc1ccc(O)cc1)N(C)C(=O)[C@H](CO)NC(=O)[C@H](Cc1c[nH]c2ccccc12)NC(=O)[C@H](Cc1c[nH]cn1)NC(=O)[C@@H]1CCC(=O)N1 |  |  | 42 min |
| CCNC(=O)[C@@H]1CCCN1C(=O)[C@H](CCCN=C(N)N)NC(=O)[C@H](CC(C)C)NC(=O)[C@@H](Cc1c[nH]c2ccccc12)NC(=O)[C@H](Cc1ccc(O)cc1)NC(=O)[C@H](CO)NC(=O)[C@H](Cc1cccc2ccccc12)NC(=O)[C@H](Cc1c[nH]cn1)NC(=O)[C@@H]1CCC(=O)N1 |  | 11.49 |  |
| CC(C)C[C@H](NC(=O)[C@@H](Cc1ccc2ccccc2c1)NC(=O)[C@H](Cc1ccc(O)cc1)NC(=O)[C@H](CO)NC(=O)[C@H](Cc1c[nH]c2ccccc12)NC(=O)[C@H](Cc1ccccc1)NC(=O)[C@@H]1CCC(=O)N1)C(=O)N[C@@H](CCCN=C(N)N)C(=O)N1CCC[C@H]1C(=O)NCC(N)=O |  | 10.23 |  |
| CC(C)C[C@@H](C(=O)N[C@@H](CCCN=C(N)N)C(=O)N1CCC[C@H]1C(=O)NCC(N)=O)N(C)C(=O)[C@@H](Cc1ccc2ccccc2c1)NC(=O)[C@H](Cc1ccc(O)cc1)NC(=O)[C@H](CO)NC(=O)[C@H](Cc1c[nH]c2ccccc12)NC(=O)[C@H](Cc1c[nH]cn1)NC(=O)[C@@H]1CCC(=O)N1 |  | 12.35 |  |
| CCNC(=O)[C@@H]1CCCN1C(=O)[C@H](CCCN=C(N)N)NC(=O)[C@H](CC(C)C)NC(=O)[C@@H](Cc1c[nH]c2ccccc12)NC(=O)[C@H](Cc1ccc(O)cc1)NC(=O)[C@H](CO)N(C)C(=O)[C@H](Cc1c[nH]c2ccccc12)NC(=O)[C@H](Cc1c[nH]cn1)NC(=O)[C@@H]1CCC(=O)N1 |  |  | 39.1 min |
| CC(C)C[C@H](NC(=O)[C@@H](Cc1ccc2ccccc2c1)N(C)C(=O)[C@H](Cc1ccc(O)cc1)NC(=O)[C@H](CO)NC(=O)[C@H](Cc1c[nH]c2ccccc12)NC(=O)[C@H](Cc1c[nH]cn1)NC(=O)[C@@H]1CCC(=O)N1)C(=O)N[C@@H](CCCN=C(N)N)C(=O)N1CCC[C@H]1C(=O)NCC(N)=O |  | 8.3 |  |
| CCNC(=O)[C@@H]1CCCN1C(=O)[C@H](CCCN=C(N)N)NC(=O)C(CC(C)C)NC(=O)C(CC(C)C)NC(=O)[C@H](Cc1ccc(O)cc1)NC(=O)[C@H](CO)NC(=O)[C@H](Cc1c[nH]c2ccccc12)NC(=O)[C@H](Cc1c[nH]cn1)N(C)C(=O)[C@@H]1CCC(=O)N1 (stereo in doubt) [listing 2 of 2 here] |  | 8.22 |  |
| CC(C)C[C@H](NC(=O)[C@@H](Cc1ccc2ccccc2c1)NC(=O)[C@H](Cc1ccc(O)cc1)NC(=O)[C@H](CO)NC(=O)[C@H](Cc1cccc2ccccc12)NC(=O)[C@H](Cc1c[nH]cn1)NC(=O)[C@@H]1CCC(=O)N1)C(=O)N[C@@H](CCCN=C(N)N)C(=O)N1CCC[C@H]1C(=O)NCC(N)=O |  | 11.55 |  |

Further lines, with some results ahead:

| clearance [2] | SMILES | pD2 (Rattus norvegicus [1]) | T1/2 (Rattus norvegicus [3]) |
| --- | --- | --- | --- |
| 3.55 mL/min/kg | CC(C)C[C@H](NC(=O)[C@@H](Cc1ccc2ccccc2c1)NC(=O)[C@H](Cc1ccc(O)cc1)NC(=O)[C@H](CO)NC(=O)[C@H](Cc1c[nH]c2ccccc12)NC(=O)[C@H](Cc1c[nH]cn1)NC(=O)[C@@H]1CCC(=O)N1)C(=O)N[C@@H](CCCN=C(N)N)C(=O)N1CCC[C@H]1C(=O)N(C)CC(N)=O | 11.87 |  |
| 19.9 mL/min/kg | CCNC(=O)[C@@H]1CCCN1C(=O)[C@H](CCCN=C(N)N)NC(=O)[C@H](CC(C)C)NC(=O)[C@@H](Cc1c[nH]c2ccccc12)NC(=O)[C@H](Cc1ccc(O)cc1)NC(=O)[C@H](CO)N(C)C(=O)[C@H](Cc1c[nH]c2ccccc12)NC(=O)[C@H](Cc1cnc[nH]1)NC(=O)[C@@H]1CCC(=O)N1 |  |  |
| 25.4 mL/min/kg | CCNC(=O)[C@@H]1CCCN1C(=O)[C@H](CCCN=C(N)N)NC(=O)[C@H](CC(C)C)NC(=O)[C@@H](CC(C)C)NC(=O)[C@H](Cc1ccc(O)cc1)NC(=O)[C@H](CO)NC(=O)[C@H](Cc1c[nH]c2ccccc12)NC(=O)[C@H](Cc1ccccc1)NC(=O)[C@@H]1CCC(=O)N1 ([pGlu]FWSY[dL]LRP-NHEt) |  | 2.2 min |
| 34.3 mL/min/kg | CCNC(=O)[C@@H]1CCCN1C(=O)[C@H](CCCNC(=N)N)NC(=O)[C@H](CC(C)C)NC(=O)[C@@H](Cc1c[nH]c2ccccc12)NC(=O)[C@H](Cc1ccc(O)cc1)NC(=O)[C@H](CO)NC(=O)[C@H](Cc1c[nH]c2ccccc12)NC(=O)[C@H](Cc1c[nH]cn1)NC(=O)[C@@H]1CCC(=O)N1 [DESLORELIN] | 11.33 |  |
| 11.1 mL/min/kg | CCNC(=O)[C@@H]1CCCN1C(=O)[C@H](CCCN=C(N)N)NC(=O)[C@H](CC(C)C)NC(=O)[C@@H](Cc1c[nH]c2ccccc12)NC(=O)[C@H](Cc1ccc(O)cc1)N(C)C(=O)[C@H](CO)NC(=O)[C@H](Cc1c[nH]c2ccccc12)NC(=O)[C@H](Cc1c[nH]cn1)NC(=O)[C@@H]1CCC(=O)N1 | 10.55 |  |
| 25 mL/min/kg | CCNC(=O)[C@@H]1CCCN1C(=O)[C@H](CCCN=C(N)N)N(C)C(=O)[C@H](CC(C)C)NC(=O)[C@@H](Cc1c[nH]c2ccccc12)NC(=O)[C@H](Cc1ccc(O)cc1)NC(=O)[C@H](CO)NC(=O)[C@H](Cc1c[nH]c2ccccc12)NC(=O)[C@H](Cc1c[nH]cn1)NC(=O)[C@@H]1CCC(=O)N1 | 9.35 |  |
| 15.1 mL/min/kg | CCNC(=O)[C@@H]1CCCN1C(=O)[C@H](CCCN=C(N)N)NC(=O)[C@H](CC(C)C)NC(=O)[C@@H](Cc1c[nH]c2ccccc12)NC(=O)[C@H](Cc1ccc(O)cc1)NC(=O)[C@H](CO)NC(=O)[C@H](Cc1cccc2ccccc12)N(C)C(=O)[C@H](Cc1c[nH]cn1)NC(=O)[C@@H]1CCC(=O)N1 | 8.35 |  |
| 4.13 mL/min/kg | CC(C)C[C@H](NC(=O)[C@@H](Cc1ccc2ccccc2c1)NC(=O)[C@H](Cc1ccc(O)cc1)NC(=O)[C@H](CO)NC(=O)[C@H](Cc1c[nH]c2ccccc12)NC(=O)[C@H](Cc1c[nH]cn1)N(C)C(=O)[C@@H]1CCC(=O)N1)C(=O)N[C@@H](CCCN=C(N)N)C(=O)N1CCC[C@H]1C(=O)NCC(N)=O | 8.18 |  |
| 19.5 mL/min/kg | CCNC(=O)[C@@H]1CCCN1C(=O)[C@H](CCCNC(=N)N)NC(=O)[C@H](CC(C)C)N(C)C(=O)[C@@H](Cc1c[nH]c2ccccc12)NC(=O)[C@H](Cc1ccc(O)cc1)NC(=O)[C@H](CO)NC(=O)[C@H](Cc1c[nH]c2ccccc12)NC(=O)[C@H](Cc1c[nH]cn1)NC(=O)[C@@H]1CCC(=O)N1 [LUTRELIN] | 10.7 |  |
| 4.32 mL/min/kg | CC(C)C[C@H](NC(=O)[C@@H](Cc1c[nH]c2ccccc12)NC(=O)[C@H](Cc1ccc(O)cc1)NC(=O)[C@H](CO)NC(=O)[C@H](Cc1c[nH]c2ccccc12)NC(=O)[C@H](Cc1c[nH]cn1)NC(=O)[C@@H]1CCC(=O)N1)C(=O)N[C@@H](CCCN=C(N)N)C(=O)N1CCC[C@H]1C(=O)N(C)CC(N)=O | 10.05 |  |
